Results on 1 compound are retold here after ChEMBL document CHEMBL4765230, “Discovery of Orally Efficacious Phosphoinositide 3-Kinase δ Inhibitors with Improved Metabolic Stability” (J Med Chem, 2016).

Data set [1] concerns Rattus norvegicus. As to the kind of experiment: Antiarthritic activity in Lewis rat model of Freund's incomplete adjuvant-induced arthritis assessed as reduction in ankle swelling at 3 mg/kg, po bid administered for 7 days at 12 hrs interval starting from day 10 to day 16 post-immunization by caliper method relative to control. In kind it is functional. More on the design: scale not given: the % may be the effect or the level left. Conditions: time 7 day. The method, boiled down:
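Established collagen-induced arthritis in female Lewis rats; oral dosing twice daily for 7 days from day 10 after second immunization. Right and left ankle diameters measured by caliper daily, days 9–18; ankle diameter AUC over days 11–18 compared with arthritic vehicle group (ANOVA, p < 0.05). n = 8/treatment group.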

A short description of data set [2]: Chemical stability of the compound at pH 2 phosphate buffer assessed as time required for 50% hydrolytic degradation at 100 ug/ml and 40 degreeC by UPLC-UV analysis. Conditions: dose 100 µg/ml, read-out: Time (converted). The class given is physicochemical. The method, boiled down:
(§1)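 Compound diluted from acetonitrile or DMSO stock to 100 μg/mL final in 50 mM phosphate buffer, pH 2 (or pH 7), ionic strength 0.15 M NaCl, 40 °C in autosampler. Timed injections analysed by reverse-phase UPLC-UV (220 nm); pseudo-first-order kobs from ln c vs time; t50 and t90 calculated.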

Data set [3] can be described thus: MRT in cynomolgus monkey at 1 mg/kg, iv measured over 24 hrs by LC/MS/MS analysis. The class given is ADME, organism-based, Macaca fascicularis. Conditions: in vivo. The method, boiled down:
(§2)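 Intravenous 1 mg/kg and oral 5 mg/kg doses. Vehicle: 5% ethanol/55% PEG 400/40% water for rats and dogs; 5% ethanol/22% PEG 400/73% water for cynomolgus; 5% ethanol/25% PEG 400/70% water for rhesus. Half-life and MRT from iv; mean ± SD, n = 3 per route.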

Data set [4] concerns Rattus norvegicus. The data set is described as follows: Antiarthritic activity in Lewis rat model of Freund's incomplete adjuvant-induced arthritis assessed as inhibition of bone resorption at 0.3 to 3 mg/kg, po bid administered for 7 days at 12 hrs interval starting from day 10 to day 16 post-immunization by microscopic analysis relative to control. The class given is functional. Set-up: scale not given: the % may be the effect or the level left. As to conditions: dose 0.3-3 mg/kg, time 7 day. The method, boiled down: (§3)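 Female Lewis rats with established collagen-induced arthritis dosed orally twice daily for 7 days at 0.3, 1 and 3 mg/kg, starting day 10 after second collagen immunization. Joint histopathology scored for pannus formation, cartilage damage, bone resorption and periosteal bone formation; ED50 derived. n = 8/treatment group, n = 4 normal controls.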

Data set [5] relates to Rattus norvegicus. The data set is described as follows: Antiarthritic activity in Lewis rat model of Freund's incomplete adjuvant-induced arthritis assessed as inhibition of pannus formation at 0.3 to 3 mg/kg, po bid administered for 7 days at 12 hrs interval starting from day 10 to day 16 post-immunization by microscopic analysis relative to control. As to conditions: dose 0.3-3 mg/kg, time 7 day. More on the design: scale not given: the % may be the effect or the level left. The class given is functional. The method, boiled down: as §3

For data set [6], the target named is PI3-kinase p110-alpha/p85-alpha (Homo sapiens, UniProt P42336). As to the kind of experiment: Inhibition of human full length PI3K p110alpha/p85alpha using […] as substrate measured after 30 mins by TR-FRET assay. In kind it is protein-complex assay. (TR-FRET usually uses a lanthanide donor and a delayed reading to cut background.)

Data set [7] can be described thus: Selectivity index, ratio of IC50 for inhibition of recombinant human full-length N-terminal His-tagged PI3K p110beta/p85alpha to IC50 for inhibition of human full length PI3K p110delta/p85alpha.
Data set [8] is described as follows: Clearance in dog at 1 mg/kg, iv. The class given is ADME, organism-based, Canis lupus familiaris. Conditions: in vivo.
Data set [9] in a line: MRT in rhesus monkey at 1 mg/kg, iv measured over 24 hrs by LC/MS/MS analysis. In kind it is ADME, organism-based, Macaca mulatta. Conditions: in vivo. The method, boiled down:
as §2

Data set [10] can be described thus: Oral bioavailability in rat at 5 mg/kg. In kind it is ADME, organism-based. As to conditions: in vivo.
Data set [11] in a line: Volume of distribution at steady state in rhesus monkey at 1 mg/kg, iv measured over 24 hrs by LC/MS/MS analysis. The class given is ADME, organism-based, Macaca mulatta. Conditions: in vivo, read-out: Vdss. The method, boiled down: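 Single intravenous dose of 1 mg/kg. Vehicles: rats and dogs 5% ethanol/55% PEG 400/40% water; cynomolgus monkeys 5% ethanol/22% PEG 400/73% water; rhesus monkeys 5% ethanol/25% PEG 400/70% water. Plasma concentration–time data gave Vss and iv half-life. Reported as mean ± SD, n = 3.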

For data set [12], the target named is Phosphatidylinositol 4,5-bisphosphate 3-kinase catalytic subunit beta isoform (Homo sapiens, UniProt P42338). As to the kind of experiment: Inhibition of PI3K p110beta in human PC-3 cells assessed as reduction in AKT phosphorylation at S473 residue measured after 2 hrs by TR-FRET analysis. In kind it is cell-based. A digest of the protocol: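 PC3 cells quiesced 2 h at 37 °C/5% CO2 in DMEM with 0.1% FBS/1% PSG, then plated at 25 000 cells/well onto prespotted compound dilutions and incubated 2 h. Lysates were read for Akt and phospho-Akt S473 by TR-FRET (Eu-cryptate Akt donor, d2 phospho-Akt acceptor). Data normalized to 1 μM wortmannin and DMSO controls; four-parameter fit; triplicate; geometric mean.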

A short description of data set [13]: Clearance in rhesus monkey at 1 mg/kg, iv measured over 24 hrs by LC/MS/MS analysis. The class given is ADME, organism-based, Macaca mulatta. Conditions: in vivo. A digest of the protocol: as §2
Data set [14] in a line: Chemical stability of the compound at pH 2 phosphate buffer assessed as time required for 90% hydrolytic degradation at 100 ug/ml and 40 degreeC by UPLC-UV analysis. Conditions: in the assay text read “10% hydrolytic degradation” for “90% hydrolytic degradation”, dose 100 µg/ml. In kind it is physicochemical. A digest of the protocol: as §1
In data set [15] the target is Phosphatidylinositol 4,5-bisphosphate 3-kinase catalytic subunit gamma isoform (Homo sapiens, UniProt P48736). As to the kind of experiment: Inhibition of PI3K p110gamma in human basophil assessed as reduction in fMLP-induced basophil activation in presence of 25% serum by flow cytometry analysis. In kind it is tissue-based. A digest of the protocol:
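Basophil activation via fMLP (p110γ) in 25% serum or in isolated WBCs in low serum, with increasing compound concentrations. Anti-CD63-FITC/anti-CCR3-PE staining; ≥150 (25% serum) or ≥75 (low serum) CCR3-high basophils gated; % CD63-positive normalized to 0.3% DMSO vehicle; concentration corrected for reagent dilution.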
In general terms: In flow cytometry, cells or beads pass a laser one at a time.

The term MRT denotes the average time that molecules of a dose stay in the body. Usually IC50 stands for the concentration that gives 50% inhibition. Usually clearance stands for a measure of how efficiently the substance is removed, as volume per time. Broadly, the bioavailability is dose-corrected exposure relative to a reference, in per cent. For orientation: EC50 means the midpoint of the concentration-response curve.

Sequence of PI3-kinase p110-alpha/p85-alpha (P27986 whole entry): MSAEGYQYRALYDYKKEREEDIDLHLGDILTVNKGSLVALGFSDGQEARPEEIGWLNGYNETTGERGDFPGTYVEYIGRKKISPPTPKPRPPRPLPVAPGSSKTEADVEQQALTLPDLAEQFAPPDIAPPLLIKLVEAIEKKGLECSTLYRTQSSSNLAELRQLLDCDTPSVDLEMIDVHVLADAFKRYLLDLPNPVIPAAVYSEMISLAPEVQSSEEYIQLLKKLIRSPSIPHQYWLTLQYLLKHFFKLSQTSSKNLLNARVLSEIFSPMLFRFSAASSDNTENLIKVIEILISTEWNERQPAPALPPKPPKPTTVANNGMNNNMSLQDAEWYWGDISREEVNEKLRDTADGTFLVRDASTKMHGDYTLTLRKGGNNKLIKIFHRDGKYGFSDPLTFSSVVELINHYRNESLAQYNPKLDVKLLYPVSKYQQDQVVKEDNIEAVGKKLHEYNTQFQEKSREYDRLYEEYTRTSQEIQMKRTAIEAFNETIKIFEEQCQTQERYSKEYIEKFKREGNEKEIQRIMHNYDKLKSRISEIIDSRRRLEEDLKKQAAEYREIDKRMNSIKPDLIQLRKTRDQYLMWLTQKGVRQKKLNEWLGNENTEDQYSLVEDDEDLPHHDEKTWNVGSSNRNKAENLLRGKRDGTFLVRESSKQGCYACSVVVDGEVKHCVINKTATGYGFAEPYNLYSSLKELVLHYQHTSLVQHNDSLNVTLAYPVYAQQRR
Sequence of PI3-kinase p110-alpha/p85-alpha (P42336 whole entry): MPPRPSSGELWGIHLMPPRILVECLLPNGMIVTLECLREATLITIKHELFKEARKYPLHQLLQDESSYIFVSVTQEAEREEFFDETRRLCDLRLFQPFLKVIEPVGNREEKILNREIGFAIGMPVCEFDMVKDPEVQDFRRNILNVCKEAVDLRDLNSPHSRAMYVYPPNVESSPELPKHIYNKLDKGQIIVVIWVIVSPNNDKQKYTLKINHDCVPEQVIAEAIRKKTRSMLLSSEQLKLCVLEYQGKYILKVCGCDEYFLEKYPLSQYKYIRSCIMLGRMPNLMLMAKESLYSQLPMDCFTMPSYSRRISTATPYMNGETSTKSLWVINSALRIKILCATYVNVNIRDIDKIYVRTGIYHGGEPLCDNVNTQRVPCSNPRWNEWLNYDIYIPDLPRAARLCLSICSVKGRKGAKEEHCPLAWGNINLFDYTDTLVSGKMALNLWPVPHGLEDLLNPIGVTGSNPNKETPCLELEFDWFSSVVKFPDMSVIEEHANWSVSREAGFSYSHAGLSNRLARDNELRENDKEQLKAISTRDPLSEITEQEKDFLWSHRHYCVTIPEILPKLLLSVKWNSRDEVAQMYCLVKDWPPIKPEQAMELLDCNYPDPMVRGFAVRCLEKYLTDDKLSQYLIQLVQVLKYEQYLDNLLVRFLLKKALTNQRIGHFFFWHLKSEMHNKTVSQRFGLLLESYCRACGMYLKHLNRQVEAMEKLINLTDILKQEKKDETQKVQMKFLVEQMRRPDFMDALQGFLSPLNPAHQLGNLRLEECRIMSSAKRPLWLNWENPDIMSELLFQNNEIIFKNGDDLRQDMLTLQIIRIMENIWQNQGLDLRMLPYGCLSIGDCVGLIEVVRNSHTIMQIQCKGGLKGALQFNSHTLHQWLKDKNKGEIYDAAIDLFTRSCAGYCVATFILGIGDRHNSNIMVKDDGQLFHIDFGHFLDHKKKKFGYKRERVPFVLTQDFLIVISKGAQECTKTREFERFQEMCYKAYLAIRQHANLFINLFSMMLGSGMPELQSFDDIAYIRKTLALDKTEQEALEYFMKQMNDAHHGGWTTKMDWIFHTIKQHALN
Sequence of Phosphatidylinositol 4,5-bisphosphate 3-kinase catalytic subunit beta isoform (P42338 whole entry, canonical isoform): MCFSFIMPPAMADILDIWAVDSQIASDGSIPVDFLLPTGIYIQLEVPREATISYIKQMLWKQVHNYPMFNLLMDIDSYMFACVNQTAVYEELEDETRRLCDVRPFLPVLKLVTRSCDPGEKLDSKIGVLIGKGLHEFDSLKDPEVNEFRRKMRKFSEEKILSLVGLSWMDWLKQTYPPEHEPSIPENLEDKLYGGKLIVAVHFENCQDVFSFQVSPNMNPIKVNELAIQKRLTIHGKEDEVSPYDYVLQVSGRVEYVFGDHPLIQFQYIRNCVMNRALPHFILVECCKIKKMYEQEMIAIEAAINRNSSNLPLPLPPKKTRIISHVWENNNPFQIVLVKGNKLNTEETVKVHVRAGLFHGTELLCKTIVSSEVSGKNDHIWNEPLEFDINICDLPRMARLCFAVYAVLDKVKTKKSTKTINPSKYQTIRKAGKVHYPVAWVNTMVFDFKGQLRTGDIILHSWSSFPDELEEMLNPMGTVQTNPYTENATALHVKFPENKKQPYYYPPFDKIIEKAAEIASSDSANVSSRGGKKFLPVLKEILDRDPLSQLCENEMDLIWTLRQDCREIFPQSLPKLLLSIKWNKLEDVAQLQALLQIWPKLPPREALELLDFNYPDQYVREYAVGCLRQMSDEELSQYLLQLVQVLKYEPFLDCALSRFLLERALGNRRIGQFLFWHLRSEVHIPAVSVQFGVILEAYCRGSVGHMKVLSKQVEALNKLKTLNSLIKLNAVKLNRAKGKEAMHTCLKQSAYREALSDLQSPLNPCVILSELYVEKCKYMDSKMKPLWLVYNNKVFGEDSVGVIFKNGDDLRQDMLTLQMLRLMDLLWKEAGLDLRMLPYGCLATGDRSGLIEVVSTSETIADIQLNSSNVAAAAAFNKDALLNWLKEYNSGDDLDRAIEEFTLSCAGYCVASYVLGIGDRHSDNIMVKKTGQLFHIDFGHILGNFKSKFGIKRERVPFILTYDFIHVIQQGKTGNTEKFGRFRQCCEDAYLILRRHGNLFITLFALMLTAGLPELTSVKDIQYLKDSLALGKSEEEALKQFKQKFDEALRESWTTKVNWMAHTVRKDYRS
Sequence of Phosphatidylinositol 4,5-bisphosphate 3-kinase catalytic subunit gamma isoform (P48736 whole entry, canonical isoform): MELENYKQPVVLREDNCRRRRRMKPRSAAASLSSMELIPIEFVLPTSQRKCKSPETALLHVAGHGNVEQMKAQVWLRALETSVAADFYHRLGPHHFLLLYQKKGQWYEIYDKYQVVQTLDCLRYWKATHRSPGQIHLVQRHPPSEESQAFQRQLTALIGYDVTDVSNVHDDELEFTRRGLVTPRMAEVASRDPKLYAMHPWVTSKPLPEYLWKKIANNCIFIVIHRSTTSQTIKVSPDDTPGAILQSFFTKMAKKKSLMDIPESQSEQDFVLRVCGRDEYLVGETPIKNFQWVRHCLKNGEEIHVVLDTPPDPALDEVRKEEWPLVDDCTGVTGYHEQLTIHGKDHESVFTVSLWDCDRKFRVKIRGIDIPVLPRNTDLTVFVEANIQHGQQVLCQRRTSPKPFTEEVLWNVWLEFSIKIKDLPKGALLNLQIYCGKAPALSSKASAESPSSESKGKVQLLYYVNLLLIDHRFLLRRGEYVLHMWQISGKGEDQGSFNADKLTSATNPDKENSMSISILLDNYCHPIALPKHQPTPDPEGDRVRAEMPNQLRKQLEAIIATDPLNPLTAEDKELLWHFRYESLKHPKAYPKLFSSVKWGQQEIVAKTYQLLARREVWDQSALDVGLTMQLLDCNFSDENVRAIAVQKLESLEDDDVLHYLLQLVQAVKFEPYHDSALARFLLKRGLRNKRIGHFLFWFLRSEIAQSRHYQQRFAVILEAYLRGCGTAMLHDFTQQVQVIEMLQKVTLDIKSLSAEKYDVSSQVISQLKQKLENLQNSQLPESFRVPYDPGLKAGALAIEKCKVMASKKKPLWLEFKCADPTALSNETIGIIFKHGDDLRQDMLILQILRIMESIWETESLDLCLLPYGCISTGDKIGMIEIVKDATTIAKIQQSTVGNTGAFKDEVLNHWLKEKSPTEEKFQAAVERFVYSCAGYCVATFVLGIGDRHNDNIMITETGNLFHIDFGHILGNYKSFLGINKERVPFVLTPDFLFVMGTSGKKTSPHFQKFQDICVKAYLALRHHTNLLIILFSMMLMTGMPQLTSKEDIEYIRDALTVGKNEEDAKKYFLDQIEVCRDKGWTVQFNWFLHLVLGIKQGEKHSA

Turning to `N#Cc1c(N)nc(N)nc1N[C@H](c1nc2c(F)ccc(Cl)c2c(=O)n1-c1cccnc1)C1CC1` [GS-9901], the Activity in the data set with Rattus norvegicus [1] amounted to 65%; in the data set with Rattus norvegicus [4] it was 50%; in the data set on Rattus norvegicus [5], 58%. For the same compound, the half-life at 100 ug/ml in [2] was 20 h. The MRT in data set [3] turned out to be 3.05 h; in data set [9], 2 h. Further, in [6], the half-inhibitory concentration (IC50) came out at 0.75 µM. Further, the Ratio IC50 in [7] worked out at 100. The clearance in data set [8] is 9 mL/min/kg; in data set [13] it was 11.7 mL/min/kg. The bioavailability in [10] was determined as 57%. For the same compound, the Vd in data set [11] was found to be 1.34 L/kg. Besides, the EC50 in data set [12] stood at 0.042 µM; in data set [15], 0.581 µM. Also, the Time in data set [14] was 3.1 h.
